Reference: ChEMBL document CHEMBL1152495, “Synthesis and antimicrobial studies of novel methylene bridged benzisoxazolyl imidazo[2,1-b][1,3,4]thiadiazole derivatives” (2009)
In brackets after ≈: the same amount, converted by molar mass.

Experiments:
Format in all cases: functional
Aspergillus fumigatus [1] = test: Antifungal activity against Aspergillus fumigatus at 100 ug/ml after 72 hrs by agar well diffusion method; settings: read-out: IZ
Outline: (§1)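 Fungi grown on Potato Dextrose Agar (20 mL per dish), seeded homogeneously with liquid culture by spread plating. Samples loaded directly into agar wells, with dimethylformamide as solvent control and clotrimazole as reference drug. Plates incubated at 25 °C for 72 h, triplicate determinations.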

Aspergillus fumigatus [2] = test: Antifungal activity against Aspergillus fumigatus after 72 hrs by agar well diffusion method; outline: as §1
Candida albicans [3] = test: Antifungal activity against Candida albicans at 100 ug/ml after 72 hrs by agar well diffusion method; settings: read-out: IZ; outline: as §1
Candida albicans [4] = test: Antifungal activity against Candida albicans after 72 hrs by agar well diffusion method; outline: as §1
Bacillus subtilis [5] = test: Antibacterial activity against Bacillus subtilis ATCC 6633 at 100 ug/ml after 24 hrs by agar well diffusion method; settings: ATCC 6633, 24 h, read-out: IZ
Outline: (§2)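 Agar well diffusion on Mueller Hinton agar (20 mL per dish), seeded homogeneously with liquid bacterial culture by spread plating. Samples loaded directly into wells, dimethylformamide as solvent control, ampicillin as reference drug. Plates incubated at 37 °C for 24 h. All determinations done in triplicate.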

Staphylococcus aureus [6] = test: Antibacterial activity against Staphylococcus aureus ATCC 25923 at 100 ug/ml after 24 hrs by agar well diffusion method; settings: ATCC 25923, 24 h, read-out: IZ; outline: as §2
Escherichia coli [7] = test: Antibacterial activity against Escherichia coli ATCC 35218 at 100 ug/ml after 24 hrs by agar well diffusion method; settings: ATCC 35218, 24 h, read-out: IZ; outline: as §2
Bacillus subtilis [8] = test: Antibacterial activity against Bacillus subtilis ATCC 6633 after 24 hrs by agar well diffusion method; settings: ATCC 6633, 24 h; outline: as §2
Staphylococcus aureus [9] = test: Antibacterial activity against Staphylococcus aureus ATCC 25923 after 24 hrs by agar well diffusion method; settings: ATCC 25923, 24 h; outline: as §2
Escherichia coli [10] = test: Antibacterial activity against Escherichia coli ATCC 35218 after 24 hrs by agar well diffusion method; settings: ATCC 35218, 24 h; outline: as §2
Pseudomonas aeruginosa [11] = test: Antibacterial activity against Pseudomonas aeruginosa ATCC 10145 after 24 hrs by agar well diffusion method; settings: ATCC 10145, 24 h; outline: as §2
Pseudomonas aeruginosa [12] = test: Antibacterial activity against Pseudomonas aeruginosa ATCC 10145 at 100 ug/ml after 24 hrs by agar well diffusion method; settings: ATCC 10145, 24 h, read-out: IZ; outline: as §2

Structure (SMILES) | MIC (Aspergillus fumigatus [2]) | MIC (Candida albicans [4]) | MIC (Bacillus subtilis [8]) | MIC (Staphylococcus aureus [9]) | MIC (Escherichia coli [10]) | MIC (Pseudomonas aeruginosa [11]) | zone of inhibition at 100 µg/mL (Aspergillus fumigatus [1]) | zone of inhibition at 100 µg/mL (Candida albicans [3]) | zone of inhibition at 100 µg/mL (Bacillus subtilis [5]) | zone of inhibition at 100 µg/mL (Staphylococcus aureus [6]) | zone of inhibition at 100 µg/mL (Escherichia coli [7]) | zone of inhibition at 100 µg/mL (Pseudomonas aeruginosa [12])
Clc1ccccc1C(c1ccccc1)(c1ccccc1)n1ccnc1 [CLOTRIMAZOLE] | 2 µg/mL (≈ 5.8 µM) | 2 µg/mL (≈ 5.8 µM) | – | – | – | – | 20 mm | 22 mm | – | – | – | –
COc1ccc(-c2nc3sc(Cc4noc5ccccc45)nn3c2Br)cc1 | 2.5 µg/mL (≈ 5.66 µM) | 4 µg/mL (≈ 9.06 µM) | 0.5 µg/mL (≈ 1.13 µM) | 1.5 µg/mL (≈ 3.4 µM) | 2 µg/mL (≈ 4.53 µM) | 2 µg/mL (≈ 4.53 µM) | 15 mm | 10 mm | 18 mm | 11 mm | 16 mm | 17 mm
COc1ccc(-c2cn3nc(Cc4noc5ccccc45)sc3n2)cc1 | 2 µg/mL (≈ 5.52 µM) | 3 µg/mL (≈ 8.28 µM) | 2.5 µg/mL (≈ 6.9 µM) | 3.5 µg/mL (≈ 9.66 µM) | 3 µg/mL (≈ 8.28 µM) | 3 µg/mL (≈ 8.28 µM) | 19 mm | 15 mm | 14 mm | 10 mm | 12 mm | 11 mm
O=Nc1c(-c2ccccc2)nc2sc(Cc3noc4ccccc34)nn12 | 2.5 µg/mL (≈ 6.92 µM) | 3.5 µg/mL (≈ 9.68 µM) | 2 µg/mL (≈ 5.53 µM) | 1 µg/mL (≈ 2.77 µM) | 3 µg/mL (≈ 8.3 µM) | 3 µg/mL (≈ 8.3 µM) | 16 mm | 13 mm | 13 mm | 18 mm | 11 mm | 10 mm
O=Nc1c(-c2ccc(Cl)cc2)nc2sc(Cc3noc4ccccc34)nn12 | 2.5 µg/mL (≈ 6.32 µM) | 3 µg/mL (≈ 7.58 µM) | 1.5 µg/mL (≈ 3.79 µM) | 2 µg/mL (≈ 5.05 µM) | 3 µg/mL (≈ 7.58 µM) | 2.5 µg/mL (≈ 6.32 µM) | 17 mm | 15 mm | 14 mm | 10 mm | 13 mm | 15 mm
CC1(C)S[C@@H]2[C@H](NC(=O)[C@H](N)c3ccccc3)C(=O)N2[C@H]1C(=O)O [AMPICILLIN] | – | – | 0.5 µg/mL (≈ 1.43 µM) | 1 µg/mL (≈ 2.86 µM) | – | 2 µg/mL (≈ 5.72 µM) | – | – | 18 mm | 19 mm | 16 mm | 17 mm
O=Nc1c(-c2cc3ccccc3oc2=O)nc2sc(Cc3noc4ccccc34)nn12 | 3.5 µg/mL (≈ 8.15 µM) | 3 µg/mL (≈ 6.99 µM) | 1.5 µg/mL (≈ 3.49 µM) | 1.5 µg/mL (≈ 3.49 µM) | 3 µg/mL (≈ 6.99 µM) | 2.5 µg/mL (≈ 5.82 µM) | 12 mm | 15 mm | 15 mm | 14 mm | 12 mm | 14 mm
Clc1ccc(-c2cn3nc(Cc4noc5ccccc45)sc3n2)cc1 | 1.5 µg/mL (≈ 4.09 µM) | 3.5 µg/mL (≈ 9.54 µM) | 0.5 µg/mL (≈ 1.36 µM) | 2 µg/mL (≈ 5.45 µM) | 1.5 µg/mL (≈ 4.09 µM) | 3 µg/mL (≈ 8.18 µM) | 16 mm | 11 mm | 17 mm | 12 mm | 18 mm | 12 mm
c1ccc(-c2cn3nc(Cc4noc5ccccc45)sc3n2)cc1 | 2 µg/mL (≈ 6.02 µM) | 3.5 µg/mL (≈ 10.5 µM) | 2 µg/mL (≈ 6.02 µM) | 1 µg/mL (≈ 3.01 µM) | 3.5 µg/mL (≈ 10.5 µM) | 3.5 µg/mL (≈ 10.5 µM) | 19 mm | 12 mm | 11 mm | 16 mm | 9 mm | 9 mm
COc1ccc(-c2nc3sc(Cc4noc5ccccc45)nn3c2N=O)cc1 | 4 µg/mL (≈ 10.2 µM) | 3 µg/mL (≈ 7.66 µM) | 3 µg/mL (≈ 7.66 µM) | 1.5 µg/mL (≈ 3.83 µM) | 2 µg/mL (≈ 5.11 µM) | 3.5 µg/mL (≈ 8.94 µM) | 10 mm | 14 mm | 11 mm | 13 mm | 16 mm | 8 mm
O=[N+]([O-])c1ccc(-c2cn3nc(Cc4noc5ccccc45)sc3n2)cc1 | 4 µg/mL (≈ 10.6 µM) | 3.5 µg/mL (≈ 9.27 µM) | 2.5 µg/mL (≈ 6.62 µM) | 1.5 µg/mL (≈ 3.97 µM) | 3 µg/mL (≈ 7.95 µM) | 3.5 µg/mL (≈ 9.27 µM) | 11 mm | 10 mm | 11 mm | 14 mm | 13 mm | 8 mm

The remaining molecules from weak to strong by MIC (Aspergillus fumigatus [2]), led by results:

MIC (Aspergillus fumigatus [2]) | MIC (Candida albicans [4]) | MIC (Bacillus subtilis [8]) | MIC (Staphylococcus aureus [9]) | MIC (Escherichia coli [10]) | MIC (Pseudomonas aeruginosa [11]) | Structure (SMILES) | zone of inhibition at 100 µg/mL (Aspergillus fumigatus [1]) | zone of inhibition at 100 µg/mL (Candida albicans [3]) | zone of inhibition at 100 µg/mL (Bacillus subtilis [5]) | zone of inhibition at 100 µg/mL (Staphylococcus aureus [6]) | zone of inhibition at 100 µg/mL (Escherichia coli [7]) | zone of inhibition at 100 µg/mL (Pseudomonas aeruginosa [12])
4.5 µg/mL (≈ 9.86 µM) | 4 µg/mL (≈ 8.77 µM) | 2.5 µg/mL (≈ 5.48 µM) | 2 µg/mL (≈ 4.38 µM) | 3.5 µg/mL (≈ 7.67 µM) | 3 µg/mL (≈ 6.57 µM) | O=[N+]([O-])c1ccc(-c2nc3sc(Cc4noc5ccccc45)nn3c2Br)cc1 | 8 mm | 9 mm | 12 mm | 11 mm | 10 mm | 11 mm
4 µg/mL (≈ 9.84 µM) | 2.5 µg/mL (≈ 6.15 µM) | 1.5 µg/mL (≈ 3.69 µM) | 1.5 µg/mL (≈ 3.69 µM) | 3.5 µg/mL (≈ 8.61 µM) | 3 µg/mL (≈ 7.38 µM) | O=Nc1c(-c2ccc([N+](=O)[O-])cc2)nc2sc(Cc3noc4ccccc34)nn12 | 11 mm | 17 mm | 14 mm | 12 mm | 9 mm | 11 mm
4 µg/mL (≈ 9.44 µM) | 3 µg/mL (≈ 7.08 µM) | 1 µg/mL (≈ 2.36 µM) | 1 µg/mL (≈ 2.36 µM) | 2 µg/mL (≈ 4.72 µM) | 1.5 µg/mL (≈ 3.54 µM) | N#CSc1c(-c2ccc(Cl)cc2)nc2sc(Cc3noc4ccccc34)nn12 | 11 mm | 15 mm | 17 mm | 18 mm | 16 mm | 19 mm
4 µg/mL (≈ 8.54 µM) | 3 µg/mL (≈ 6.41 µM) | 2 µg/mL (≈ 4.27 µM) | 1.5 µg/mL (≈ 3.2 µM) | 2 µg/mL (≈ 4.27 µM) | 2 µg/mL (≈ 4.27 µM) | N#CSc1c(-c2ccc(Br)cc2)nc2sc(Cc3noc4ccccc34)nn12 | 12 mm | 14 mm | 14 mm | 12 mm | 15 mm | 18 mm
4 µg/mL (≈ 8.97 µM) | 3 µg/mL (≈ 6.73 µM) | 0.5 µg/mL (≈ 1.12 µM) | 1.5 µg/mL (≈ 3.37 µM) | 2 µg/mL (≈ 4.49 µM) | 2.5 µg/mL (≈ 5.61 µM) | Clc1ccc(-c2nc3sc(Cc4noc5ccccc45)nn3c2Br)cc1 | 10 mm | 15 mm | 18 mm | 17 mm | 15 mm | 12 mm
3.5 µg/mL (≈ 15.1 µM) | 3 µg/mL (≈ 12.9 µM) | 1 µg/mL (≈ 4.31 µM) | 1.5 µg/mL (≈ 6.46 µM) | 3.5 µg/mL (≈ 15.1 µM) | 2.5 µg/mL (≈ 10.8 µM) | Nc1nnc(Cc2noc3ccccc23)s1 | 11 mm | 14 mm | 15 mm | 15 mm | 10 mm | 14 mm
3.5 µg/mL (≈ 8.51 µM) | 2 µg/mL (≈ 4.86 µM) | 0.5 µg/mL (≈ 1.22 µM) | 2.5 µg/mL (≈ 6.08 µM) | 1 µg/mL (≈ 2.43 µM) | 2.5 µg/mL (≈ 6.08 µM) | Brc1ccc(-c2cn3nc(Cc4noc5ccccc45)sc3n2)cc1 | 13 mm | 22 mm | 18 mm | 15 mm | 20 mm | 14 mm
2.5 µg/mL (≈ 5.1 µM) | 2.5 µg/mL (≈ 5.1 µM) | 2.5 µg/mL (≈ 5.1 µM) | 2 µg/mL (≈ 4.08 µM) | 2 µg/mL (≈ 4.08 µM) | 2 µg/mL (≈ 4.08 µM) | Brc1ccc(-c2nc3sc(Cc4noc5ccccc45)nn3c2Br)cc1 | 16 mm | 16 mm | 12 mm | 13 mm | 14 mm | 16 mm
2.5 µg/mL (≈ 5.22 µM) | 3 µg/mL (≈ 6.26 µM) | 3 µg/mL (≈ 6.26 µM) | 2 µg/mL (≈ 4.17 µM) | 2.5 µg/mL (≈ 5.22 µM) | 2.5 µg/mL (≈ 5.22 µM) | O=c1oc2ccccc2cc1-c1nc2sc(Cc3noc4ccccc34)nn2c1Br | 17 mm | 14 mm | 10 mm | 15 mm | 13 mm | 14 mm
2 µg/mL (≈ 4.37 µM) | 3.5 µg/mL (≈ 7.65 µM) | 1 µg/mL (≈ 2.19 µM) | 1.5 µg/mL (≈ 3.28 µM) | 3.5 µg/mL (≈ 7.65 µM) | 2 µg/mL (≈ 4.37 µM) | N#CSc1c(-c2cc3ccccc3oc2=O)nc2sc(Cc3noc4ccccc34)nn12 | 19 mm | 12 mm | 15 mm | 14 mm | 14 mm | 16 mm
